Measured values pooled from the literature.
Protocols differ between the studies behind these lines.
Target: Tyrosine-protein kinase JAK2 (JAK2, Homo sapiens, UniProt O60674)
Effect on: enzyme activity
Mode: inhibitor

`Cc1ccc(C(=O)Nc2ccc(CN3CCN(C)CC3)c(C(F)(F)F)c2)cc1C#Cc1cnc2cccnn12` has a remaining activity of 58% (23.5 nM).
`O=C(NCCCNc1nc(Nc2cccc(CN3CCOCC3)c2)ncc1C1CC1)C1CCC1` has a remaining activity of 46% (radiometric; 1 µM).
`CC(C)(C)c1nc(-c2cccc(NS(=O)(=O)c3c(F)cccc3F)c2F)c(-c2ccnc(N)n2)s1` gave a remaining activity of 90% (radiometric; 1 µM).
With `Cc1nn(CC(F)(F)F)cc1Nc1ncc(Br)c(NCc2ccc(S(N)(=O)=O)cc2)n1` the remaining activity was 70% (radiometric; 1 µM).
For `O=C(Nc1cnn(-c2csc(C(=O)NC3COC3)c2)c1)Nc1ccccc1Cl`, the remaining activity was 98.2% (5 µM).
The remaining activity of `COc1cc(Nc2cnc(C#N)c(O[C@H](C)CN(C)C)n2)ncc1-c1cnn(C)c1` is reported as 41% (radiometric; 10 µM).
`O=C(Nc1cccc(Nc2ncc(Br)c(NCCc3cnc[nH]3)n2)c1)N1CCCC1` has a remaining activity of 24% (radiometric; 1 µM).
`O=C(Nc1cnn(-c2csc(C(=O)NC3COC3)c2)c1)Nc1c(F)cccc1Cl` gave a remaining activity of 96.5% (5 µM).
`COc1cc(Cl)c(C(=O)N[C@@H](CN[C@H]2CC[C@@H](N)CC2)Cc2ccc(C#N)cc2)cc1-c1ccc(CN[C@H](C)c2ccc(C)cc2)o1` gave a remaining activity of 104% (1 µM).
`Cn1c(=O)n(-c2ccc(C(C)(C)C#N)cc2)c2c3cc(-c4cnc5ccccc5c4)ccc3ncc21` gave a remaining activity of 24% (10 µM).
`Cc1cnc(NC2CCOCC2)nc1-n1cnc(C(=O)NC(CN)c2cc(F)cc(Cl)c2)c1` (stereo not shown) gave a remaining activity of 104% (radiometric; 1 µM).
The remaining activity of `Oc1cccc(-c2nc(N3CCOCC3)c3oc4ncccc4c3n2)c1` is reported as 93% (10 µM).
`Brc1cnc(Nc2cccc(CN3CCOCC3)c2)nc1NCCc1c[nH]cn1` has a remaining activity of 6% (radiometric; 1 µM).
`CC(C)(C)c1nc2c(s1)c1nc(N)ncc1c1ccc(NS(=O)(=O)c3c(F)cccc3F)c(F)c12` has a remaining activity of 85% (radiometric; 1 µM).
For `CN1CCc2cc(Nc3ncc(C4CC4)c(NCCCNC(=O)C4CCC4)n3)ccc2C1`, the remaining activity was 44% (radiometric; 1 µM).
For `CC(C)(O)[C@H]1CC[C@H](Nc2ccc3ncc(-c4cccc(C(F)(F)F)c4)n3n2)CC1`, the remaining activity was 24.8% (1 µM).
